The nature of assay [1]: inhibitors of TNFa-induced NFkB p65 translocation, primary screen, imaging, HUVEC, MLSMR starter and 10KST1 sets (AID 438;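 active means inhibition above 20% together with a positive visual image hit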;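 further: compound added about 3h40 before a 20 min TNFalpha stimulation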;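 on inhibition: signal is the nuclear over cytoplasmic p65 intensity ratio per well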). As to conditions: HUVEC TNFa-induced p65 nuclear translocation; cell count: measured here: nuclei count (cytotoxicity indicator), at 2.08 µM; inhibition: at 2 µM, stronger effect = higher value, 0% TNFa-plus-vehicle, 100% no-TNFa wells.
The nature of assay [2]: endothelial E-selectin expression blockers – imaging, HUVEC, immunofluorescence, MLSMR starter and 10KST1 sets, primary screen (AID 487;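 active means visually confirmed hit in the image check and inhibition above 20%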;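 on inhibition: signal is fraction of cell area covered by stained E-selectin grains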;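 on nuclei count: 100% = median nuclei count of all wells on the same plate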). As to conditions: HUVEC TNFalpha-induced E-selectin immunofluorescence imaging, at 2 µM; inhibition: stronger effect = higher value; nuclei count: measured here: cell number, toxicity.
A short description of assay [3]: Primary imaging screen for DUSP6 inhibitors that restore phospho-Erk in transfected HeLa cells, chemical complementation (AID 609;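 active means compounds giving at least 50% inhibition in the cell-based MKP-3 phosphatase rescue imaging test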;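 on inhibition: phospho-Erk level distribution per well compared with pooled transfected vehicle control wells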). The note with it: HeLa MKP-3 transfected, phospho-Erk imaging KS statistic, at 10 µM, cells stimulated with TPA for 15 min.
Assay [4] addresses Dual specificity protein phosphatase 6 (Homo sapiens) (UniProt Q16828). Described as above. As to conditions: HeLa MKP-3 transfected, phospho-Erk imaging KS statistic; at 10 µM; stronger effect = higher value; cells stimulated with TPA for 15 min.
Assay [5] concerns the target Voltage-gated potassium channel subunit beta-2 (Rattus norvegicus) (UniProt P62483). In words: inhibitors of rat Kvbeta2 reductase activity – biochemical, NADPH fluorescence, primary screen (AID 622;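 active means fluorescence slope higher than the sample average by over 3 SD, cut at about -0.22 in these data, passing the limit was not always enough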;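 further: slope of raw intensity against log time taken from 70 to 1610 s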). As to conditions: recombinant KvBeta, 4-cyanobenzaldehyde reduction, at 10 µM, stronger effect = higher value.
Assay [6] shares this target. In words: enhancers of rat Kvbeta2 NADPH turnover – biochemical, NADPH fluorescence, primary screen (AID 623;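 active means NADPH fluorescence slope more negative than the mean of all samples by about 3 SD, 99.7% confidence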;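 further: fluorescence intensity change per second fitted from 20 to 320 s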). The note with it: Recombinant KvBeta, NADPH fluorescence decrease slope, 10 min; at 10 µM; stronger effect = lower value.
Assay [7] addresses Muscarinic acetylcholine receptor M4 (Homo sapiens) (UniProt P08173). In words: M4-linked GIRK flux change, two-sided – cell-based, HEK293 M4/GIRK, thallium flux, BTC-AM, M4 allosteric agonist project, primary screen (AID 625;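 active means fluorescence slope after compound addition differing from the mean of all tested samples at 99.7% confidence, mostly higher but some lower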;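 further: thallium influx through GIRK channels coupled to M4 in HEK293 cells with BTC-AM dye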). The note with it: at 10 µM, actives lie on both sides. In outline:
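System: HEK293 cells with M4 receptor and GIRK channels | Incubation: Cells overnight at 37 °C, BTC-AM loading 1 h, reads 2 min total | Technique: Kinetic BTC-AM fluorescence sampled at 1 Hz, 10 s pre-addition baseline | Measure: Post-addition slope, 15–24 s, of baseline-normalized fluorescence | Control set: Carbachol positive, DMSO negative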

Assay [8] in a line: inhibitors of larval lipid processing in zebrafish, primary screen, whole organism, PED6 fluorescence, gall bladder and intestine (AID 686).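 Further: larvae 5 to 7 days old with five fish per well; signal comes from phospholipase A2 cleavage of quenched PED6 carried via bile; overnight exposure to compound and PED6 before scoring.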 As to conditions: Zebrafish larvae PED6 lipid processing, fluorescence scoring; screened at 20 µM (by protocol). In outline: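 Test system – live zebrafish larvae aged 5-7 days, whole organism · Buffer or medium – E3 fish medium · Reagent – quenched phospholipase substrate PED6, 100 nM final, ingested by larvae · Doses – 20 µM single dose · Incubation – overnight compound and PED6 incubation · Technique – visual fluorescence microscopy scoring of gall bladder, gut · Read-out basis – visual per-well fluorescence inhibition score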

Assay [9] in a line: loss of swimming-algae plug formation – whole organism, Chlamydomonas reinhardtii, WT vs cilia-less mutant, absorbance, 96-well, primary screen (AID 463189;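 active means inhibition at or above 50% relative to wild type and mutant plate controls; inactive means inhibition below 50%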;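 further: 0% = wild type cc124 cells in DMSO and 100% = ciliumless bld1 mutant cells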). As to conditions: Chlamydomonas reinhardtii gravitaxis, OD600 absorbance, 2 days; at 10 µM; stronger effect = higher value.
Setting [10] is: measured here: cell density z-score.
The mark [11] stands for this setting: measured here: nuclear c-Myc green intensity z-score.
Where [12] appears, read: measured here: nuclear pErk red intensity z-score, stronger effect = higher value.

SMILES strings stand for the structures. Calls of active or inactive are those of the source.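 How the source made its calls, unless noted: active means a full or partial loss of lipid-probe fluorescence in the fish gall bladder, intestine or both, judged by eye; inactive means no fluorescence loss, or compound toxic to the fish.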

Results on seven molecules are retold here after PubChem BioAssay.

Sequence of Dual specificity protein phosphatase 6 (Homo sapiens) (Q16828 whole entry, looked up): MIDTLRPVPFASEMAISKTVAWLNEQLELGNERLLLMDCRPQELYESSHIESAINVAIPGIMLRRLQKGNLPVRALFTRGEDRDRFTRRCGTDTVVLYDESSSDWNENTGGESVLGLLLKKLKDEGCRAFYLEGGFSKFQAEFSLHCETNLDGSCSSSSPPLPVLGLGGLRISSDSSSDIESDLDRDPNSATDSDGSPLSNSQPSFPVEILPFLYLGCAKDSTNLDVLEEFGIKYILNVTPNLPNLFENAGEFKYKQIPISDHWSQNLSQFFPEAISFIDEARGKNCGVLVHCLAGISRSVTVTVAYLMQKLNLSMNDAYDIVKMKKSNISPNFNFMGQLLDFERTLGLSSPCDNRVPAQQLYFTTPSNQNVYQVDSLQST
Sequence of Voltage-gated potassium channel subunit beta-2 (Rattus norvegicus) (P62483 whole entry, looked up): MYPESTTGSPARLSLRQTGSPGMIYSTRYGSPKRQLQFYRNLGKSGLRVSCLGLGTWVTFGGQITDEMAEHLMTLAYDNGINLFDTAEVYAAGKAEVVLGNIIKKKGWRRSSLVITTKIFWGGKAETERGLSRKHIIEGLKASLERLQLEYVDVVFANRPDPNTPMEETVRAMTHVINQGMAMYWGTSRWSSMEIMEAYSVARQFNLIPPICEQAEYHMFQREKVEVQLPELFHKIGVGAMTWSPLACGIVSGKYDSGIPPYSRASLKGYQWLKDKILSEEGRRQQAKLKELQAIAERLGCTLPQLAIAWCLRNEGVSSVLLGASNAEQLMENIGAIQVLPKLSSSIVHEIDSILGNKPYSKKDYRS
Sequence of Muscarinic acetylcholine receptor M4 (Homo sapiens) (P08173 whole entry, looked up): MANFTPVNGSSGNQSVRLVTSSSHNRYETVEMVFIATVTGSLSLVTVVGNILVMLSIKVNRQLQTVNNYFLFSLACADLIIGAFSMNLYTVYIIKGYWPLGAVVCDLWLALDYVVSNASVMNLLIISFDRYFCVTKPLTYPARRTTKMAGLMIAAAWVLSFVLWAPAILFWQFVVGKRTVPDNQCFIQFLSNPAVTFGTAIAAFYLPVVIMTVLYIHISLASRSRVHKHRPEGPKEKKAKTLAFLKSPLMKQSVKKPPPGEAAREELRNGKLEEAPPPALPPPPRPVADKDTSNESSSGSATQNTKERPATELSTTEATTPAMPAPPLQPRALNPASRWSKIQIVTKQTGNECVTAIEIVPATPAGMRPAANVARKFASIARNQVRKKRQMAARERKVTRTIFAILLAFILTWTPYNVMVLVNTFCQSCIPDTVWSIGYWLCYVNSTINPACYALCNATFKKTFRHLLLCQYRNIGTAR

For `CNc1oc(-c2cccs2)nc1C#N`, the cell count in assay [1] turned out to be 683. Besides, the inhibition in assay [1] is -0.7% (inactive); in [2], -2.1% (inactive); in assay [4], 1.63% (inactive); in assay [9], 7.4% (inactive). The nuclei count in [2] was determined as 144%. Also, the values for the z-score in assay [3] (setting [10]), in assay [3] (setting [11]) and in [3] (setting [12]) were 0.965, 0.294 and 0.102, respectively. Besides, the fluorescence slope was -0.0289 (inactive) in assay [5] and 0.00668 (inactive) in assay [7]. Also, the NADPH fluorescence slope in assay [6] was -2.3e-05 (inactive). Besides, the outcome in assay [8] was inactive.

For the molecule `N#Cc1cc(Oc2cccc3cccnc23)c(-n2nnc3ccccc32)cc1C#N`, in assay [1], the cell count turned out to be 527. For the same molecule, the inhibition is -0.1% (inactive) in assay [1], -156% (inactive) in [2], 6.04% (inactive) in assay [4] and 25.9% (inactive) in [9]. In assay [2], this molecule showed a nuclei count of 145%. The z-score in [3] (setting [10]) is 2.59; in assay [3] (setting [11]), -0.877; in assay [3] (setting [12]), -1.07. The fluorescence slope in assay [5] was -0.438 (inactive); in assay [7] it was 0.0061 (inactive). Besides, the NADPH fluorescence slope in assay [6] is -2.5e-05 (inactive). Also, the call in assay [8] was inactive.

With `COc1cccc(C(=O)c2sc(NC(C)C)nc2N)c1`, the cell count in assay [1] came to 637. The inhibition is -11.5% (inactive) in assay [1], 61.3% (inactive) in [2], -3.95% (inactive) in [4] and -1.39% (inactive) in assay [9]. The nuclei count in [2] was found to be 158%. Moreover, the results for the z-score in assay [3] (setting [10]), in assay [3] (setting [11]) and in [3] (setting [12]) were -0.552, 2.2 and 0.884, respectively. The fluorescence slope was -0.496 (inactive) in [5] and 0.00607 (inactive) in [7]. In assay [6], the NADPH fluorescence slope is -7.1e-05 (inactive). Moreover, the molecule was classed as inactive in [8].

As for `Cn1c(NCc2ccccc2)nc2c1c(=O)n(Cc1ccc(Br)cc1)c(=O)n2C`, the cell count in assay [1] amounted to 696. The inhibition in assay [1] is -21.9% (inactive); in [2], -78.3% (inactive); in assay [4], 13.9% (inactive); in [9], 36.1% (inactive). In assay [2], this molecule showed a nuclei count of 171%. The z-score came to 0.333 in assay [3] (setting [10]), 0.526 in assay [3] (setting [11]) and 0.876 in [3] (setting [12]). The results for the fluorescence slope in [5] and in assay [7] were -0.47 (inactive) and 0.00559 (inactive), respectively. Besides, the NADPH fluorescence slope in assay [6] was -5.2e-05 (inactive). The outcome in assay [8] was inactive.

On to `CC(C)(C)c1cc(-c2ccco2)c(C#N)c(SCC#N)n1`, for which the cell count in assay [1] came out at 685. Besides, the inhibition in [1] was 6.9% (inactive); in assay [2] it was -48.1% (inactive); in assay [4], -9.53% (inactive); in assay [9], -12.6% (inactive). The nuclei count in assay [2] came out at 116%. Moreover, the z-score in assay [3] (setting [10]) was 0.036; in assay [3] (setting [11]) it was 0.336; in assay [3] (setting [12]) it was 0.596. In addition, the fluorescence slope was -0.442 (inactive) in [5] and 0.0081 (inactive) in assay [7]. In addition, the NADPH fluorescence slope in [6] is -7.2e-05 (inactive). Moreover, the call in assay [8] was inactive.

In the case of `CCCCCOC(=O)C(C)c1c(C)[nH]c(=S)[nH]c1=O` (stereo unspecified), the cell count in [1] stood at 628. Also, the inhibition was -1.4% (inactive) in [1], -25.9% (inactive) in [2], 1.04% (inactive) in assay [4] and -3.91% (inactive) in [9]. Moreover, in [2], the nuclei count is 158%. For the same molecule, the z-score in assay [3] (setting [10]) is -0.614; in assay [3] (setting [11]), -0.028; in assay [3] (setting [12]) it was 2.51. Also, the fluorescence slope in [5] was -0.47 (inactive); in assay [7], 0.00582 (inactive). Also, in [6], the NADPH fluorescence slope was -8.1e-05 (inactive). Further, in [8], the outcome was inactive.

As for `O=c1c2c3c(sc2nc2n1CCCS2)CCCC3`, in assay [1], the cell count stood at 612. For the same molecule, the inhibition was -6.1% (inactive) in assay [1], -125% (inactive) in assay [2], -7.67% (inactive) in assay [4] and 73.3% (active) in assay [9]. The molecule also registered a nuclei count in assay [2] of 162%. The z-score in assay [3] (setting [10]) is -0.979; in [3] (setting [11]), -0.423; in [3] (setting [12]), 0.7. Also, the fluorescence slope was -0.477 (inactive) in [5] and 0.00442 (inactive) in [7]. Moreover, the NADPH fluorescence slope in [6] was -9.8e-05 (inactive). Besides, the molecule was called inactive in [8].

One may read the inhibition as the drop in the measured response relative to a control, in per cent.
